Data reported in ChEMBL document CHEMBL1132627, “Synthesis and biological evaluation of boron-containing polyamines as potential agents for neutron capture therapy of brain tumors” (J Med Chem, 1999).
Values joined by “and” are separate entries in the source; they are usually repeats but may differ in a detail not shown here. Equal values may be shown once. Each block holds one compound with its values, some of them ahead of it.

How the values were obtained:
[1] = In Vitro Toxicity measured as the conc. required for 50% reduction in SRBabsorbance by F98 glioma cells; type: functional, Rattus norvegicus
In short: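 F98 rat glioma cells, 10,000/well in DMEM with 10% FBS, grown overnight at 37 °C, 5% CO2. Then exposed 24 h to varying compound concentrations. Fixed with cold TCA (1 h, 4 °C), stained 20 min with 0.4% SRB in 1% acetic acid, dye solubilized in 10 mM Tris base, A492 read. Six replicates per concentration, expressed as % untreated control; IC50 = 50% reduction.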

[2] = tested on: Mus musculus; assay: In vivo biodistribution in mice kidney bearing intracerebral GL261 gliomas at the dose of 10 microg of boron/g/day; type: ADME, organism-based
In short: (§1)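 C57Bl/6 mice implanted stereotactically in brain (2.5–3.0 mm deep) with 10^5 GL261 cells in serum-free DMEM with 1.5% agarose. Polyamine-deficient diet and 2% DFMO water for 3 days, then Alzet pump infusion at 10 μg boron/g per day for 3 days with diet and DFMO continued. Five mice; tissue boron by DCP-AES, mean ± SD.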

[3] = tested on: Mus musculus; assay: In vivo biodistribution in mice liver bearing intracerebral GL261 gliomas at the dose of 10 microg of boron/g/day; type: ADME, organism-based; in short: as §1
[4] = In vitro cellular uptake by F98 glioma cells after 48 hr incubation in the presence of 5.1 micro g of B/mL media concentration; type: functional, Rattus norvegicus
In short: (§2)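 5×10^6 F98 cells per flask in DMEM with 10% FBS for 24 h. Medium then replaced with compound at the molar concentration matching the stated boron level, and cells held at 37 °C, 5% CO2. Cells washed three times with PBS, detached with trypsin-EDTA and digested in H2SO4/H2O2. Boron in media and cells by DCP-AES; 10^9 cells ≈ 1 g.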

[5] = tested on: Nucleic Acid; assay: Concentration required to decrease the fluorescence of the ethidium bromide-calf thymus DNA complex by 50%; type: nucleic-acid assay, Bos taurus
In short: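 Calf thymus DNA (10 μg) in 2 mM HEPES, 10 μM EDTA, 9.4 mM NaCl, pH 7.0, with 1.6 μM ethidium bromide. Polyamine added stepwise in aliquots. Fluorescence read at excitation 546 nm and emission 598 nm. IC50 is the concentration that lowers complex fluorescence by 50%.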

[6] = species on record: Rattus norvegicus; assay: In vitro cellular uptake by F98 glioma cells after 24 h incubation in the presence of 5.4 ug of B/mL media concentration; type: functional; in short: as §2
[7] = species on record: Rattus norvegicus; assay: In vitro cellular uptake by F98 glioma cells after 48 hr incubation in the presence of 0.5 micro g of B/mL media concentration; type: functional; in short: as §2
[8] = species on record: Rattus norvegicus; assay: In vitro cellular uptake by F98 glioma cells after 48 hr incubation in the presence of 5.4 micro g of B/mL media concentration; type: functional; in short: as §2
[9] = species on record: Rattus norvegicus; assay: In vitro cellular uptake by F98 glioma cells after 24 h incubation in the presence of 5.3 ug of B/mL media concentration; type: functional; in short: as §2
[10] = species on record: Rattus norvegicus; assay: In vitro cellular uptake by F98 glioma cells after 48 hr incubation in the presence of 5.3 micro g of B/mL media concentration; type: functional; in short: as §2
[11] = tested on: Mus musculus; assay: In vivo biodistribution in mice blood bearing subcutaneous B16 melanomas at the dose of 10 ug/g; type: ADME, organism-based
[12] = In vitro concentration required for 50% reduction in the uptake of [3H]-TdR by F98 glioma cells; type: functional, Rattus norvegicus
[13] = tested on: Mus musculus; assay: In vivo biodistribution in mice liver bearing subcutaneous B16 melanomas at the dose of 10 ug/g; type: ADME, organism-based
[14] = tested on: Mus musculus; assay: In vivo biodistribution in mice kidney bearing subcutaneous B16 melanomas at the dose of 10 ug/g; type: ADME, organism-based
[15] = tested on: Mus musculus; assay: In vivo biodistribution in mice muscle bearing subcutaneous B16 melanomas at the dose of 10 ug/g; type: ADME, organism-based, Muscle tissue
[16] = species on record: Rattus norvegicus; assay: In vitro cellular uptake by F98 glioma cells after 24 h incubation in the presence of 0.5 ug of B/mL media concentration; type: functional

- Biodistribution [2]: 44 ug of B g-1
- Biodistribution [3]: 22.9 ug of B g-1
- IC50 [5]: 115 µM
Compound: Cl.Cl.Cl.NCCCCN(CCCN)Cc1ccc(B(O)O)cc1
- IC50 [1]: > 5000 µM
- Ccellular [4]: 114 ug of B (g of cells)-1

Compound: 3-(2-{4-[(4-Amino-butyl)-(3-amino-propyl)-amino]-butyl}-cyclopropyl)-propane-1,2-diol; trihydrochloride
- Ccellular (ug of B (g of cells)-1) [6]: 51
- Ccellular (ug of B (g of cells)-1) [7]: 9
- Ccellular (ug of B (g of cells)-1) [8]: 104

Compound: 3-[2-(4-{(3-Amino-propyl)-[4-(3-amino-propylamino)-butyl]-amino}-butyl)-cyclopropyl]-propane-1,2-diol hydrochloride
- Ccellular (ug of B (g of cells)-1) [9]: 60
- Ccellular (ug of B (g of cells)-1) [10]: 83
- Ccellular (ug of B (g of cells)-1) [7]: 20

- IC50 [5]: 105 µM
Compound: NCCCCNCCCN [SPERMIDINE]
- IC50 [1]: > 100 µM

- IC50 [5]: 3 µM
Compound: NCCCNCCCCNCCCN [SPERMINE]
- IC50 [1]: > 100 µM

- Biodistribution [11]: 9.3 ug of B g-1 and 12.5 ug of B g-1
- IC50 [12]: 22 µM
- Biodistribution [13]: 74.8 ug of B g-1
- Biodistribution [14]: 201.3 ug of B g-1
- IC50 [5]: 147 µM
- Biodistribution [15]: 9.8 ug of B g-1
Compound: N1-(3-Amino-propyl)-N1-(4-cyclopropyl-butyl)-butane-1,4-diamine(B10H10) [listing 1 of 2 here]

Compound: N1-(3-Amino-propyl)-N1-(4-cyclopropyl-butyl)-butane-1,4-diamine(B10H10) [listing 2 of 2 here]
- Ccellular (ug of B (g of cells)-1) [16]: 65
- Ccellular (ug of B (g of cells)-1) [7]: 43

Compound: N*1*-{4-[2-(2-Amino-ethyl)-cyclopropyl]-butyl}-N*1*-(3-amino-propyl)-butane-1,4-diamine; trihydrochloride
- Ccellular (ug of B (g of cells)-1) [6]: 51
- Ccellular (ug of B (g of cells)-1) [7]: 19
- Ccellular (ug of B (g of cells)-1) [8]: 116

Compound: N,N'-Bis-(3-amino-propyl)-N-(4-cyclopropyl-butyl)-butane-1,4-diamine hydrochloride
- Ccellular (ug of B (g of cells)-1) [7]: 64

Compound: N-{4-[2-(2-Amino-ethyl)-cyclopropyl]-butyl}-N,N'-bis-(3-amino-propyl)-butane-1,4-diamine hydrochloride
- Ccellular (ug of B (g of cells)-1) [9]: 82
- Ccellular (ug of B (g of cells)-1) [10]: 229
- Ccellular (ug of B (g of cells)-1) [7]: 15
